Key:
[1] = system: Plasmodium falciparum; assay: Antimalarial activity against Plasmodium falciparum K1 by microculture radioisotope assay; assay type: functional, organism-based
Outline: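 Radioisotope microculture assay of P. falciparum K1 growth, with dihydroartemisinin as the reference antimalarial. IC50 reported as mean ± SD, n = 3.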

[2] = system: Human alphaherpesvirus 1; assay: Antiviral activity against HSV1 by colorimetric method; assay type: functional, organism-based
Outline: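 HSV-1 inhibition read by a colorimetric method, with acyclovir as the reference compound. IC50 reported as mean ± SD, n = 3.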

[3] = system: KB; assay: Cytotoxicity against human KB cells by colorimetric method; assay type: functional, cell-based
Outline: (§1)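 Colorimetric cytotoxicity read-out, with ellipticine as the reference compound. Cell types: KB (oral human epidermal carcinoma), BC (human breast cancer), NCI-H187 (human small-cell lung cancer) and Vero (African green monkey kidney fibroblast). IC50 reported as mean ± SD, n = 3.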

[4] = Cytotoxicity against human BC cells by colorimetric method; assay type: functional, cell-based; outline: as §1
[5] = system: NCI-H187; assay: Cytotoxicity against human NCI-H187 cells by colorimetric method; assay type: functional, cell-based; outline: as §1
[6] = system: Vero; assay: Cytotoxicity against African green monkey Vero cells by colorimetric method; assay type: cell-based; details: Chlorocebus sabaeus; outline: as §1

SMILES	IC50 [1] [µM]	IC50 [2] [µM]	IC50 [3] [µM]	IC50 [4] [µM]	IC50 [5] [µM]	IC50 [6] [µM]
CCCCCCCc1cc(O)cc(OC(=O)c2c(CCCCCCC)cc(O)cc2O[C@@H]2O[C@H](CO[C@@H]3O[C@H](CO)[C@H](O)[C@H](O)[C@H]3O)[C@H](O)[C@H](O)[C@H]2O)c1	> 10	> 50	> 25	20.2	> 25	32.1
CCCCCCCc1cc(O)cc(OC(=O)c2c(CCCCCCC)cc(O)cc2O[C@@H]2O[C@H](CO)[C@H](O)[C@H](O)[C@H]2O)c1	> 10	7.2	> 25	4.4	13.9	43.2
CCCCCCCc1cc(O)cc(OC(=O)c2c(O)cc(O)cc2CCCCCCC)c1	9.9	> 100	13	8.8	13.6	34.3
CCCCCCCc1cc(O)cc(O[C@@H]2O[C@H](CO)[C@@H](OC)[C@H](O)[C@H]2O)c1	> 25	> 100	> 50	> 50	> 50	> 100
Nc1nc2c(ncn2COCCO)c(=O)[nH]1 [ACYCLOVIR]		10.2				
C[C@H]1[C@@H](O)O[C@@H]2O[C@@]3(C)CC[C@H]4[C@H](C)CC[C@@H]1[C@@]24OO3 [ARTENIMOL]	0.0039					
Cc1c2ccncc2c(C)c2c1[nH]c1ccccc12 [ELLIPTECINE]			1.99	0.49	1.71	10.2
